In ChEMBL document CHEMBL1629517, “Molecular properties prediction, synthesis and antimicrobial activity of some newer oxadiazole derivatives” (2010):
Values after ≈ are worked out from the molar mass of the structure shown.

How the values were obtained:
[1] = system: Bacillus subtilis; assay: Antibacterial activity against Bacillus subtilis ATCC 6633 at 100 ug/ml after 24 hrs by disc-diffusion method; type: functional; conditions: ATCC 6633, 24 h, read-out: IZ
[2] = system: Staphylococcus aureus; assay: Antibacterial activity against Staphylococcus aureus ATCC 25923 after 24 hrs by broth dilution technique; type: functional; conditions: ATCC 25923, 24 h
How it was run: (§1)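 MIC by broth dilution: nutrient broth containing logarithmic two-fold serial dilutions of compound was inoculated with about 5 × 10⁵ c.f.u. of actively dividing bacteria.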

[3] = system: Bacillus subtilis; assay: Antibacterial activity against Bacillus subtilis ATCC 6633 after 24 hrs by broth dilution technique; type: functional; conditions: ATCC 6633, 24 h; how it was run: as §1
[4] = system: Escherichia coli; assay: Antibacterial activity against Escherichia coli ATCC 25922 after 18 to 24 hrs; type: functional
[5] = system: Pseudomonas aeruginosa; assay: Antibacterial activity against Pseudomonas aeruginosa ATCC 27853 after 24 hrs by broth dilution technique; type: functional; conditions: ATCC 27853, 24 h; how it was run: as §1
[6] = system: Bacillus subtilis; assay: Antibacterial activity against Bacillus subtilis ATCC 6633 at 200 ug/ml after 24 hrs by disc-diffusion method; type: functional; conditions: ATCC 6633, 24 h, read-out: IZ
[7] = system: Pseudomonas aeruginosa; assay: Antibacterial activity against Pseudomonas aeruginosa ATCC 27853 at 200 ug/ml after 24 hrs by disc-diffusion method; type: functional; conditions: ATCC 27853, 24 h, read-out: IZ
[8] = system: Staphylococcus aureus; assay: Antibacterial activity against Staphylococcus aureus ATCC 25923 after 18 to 24 hrs; type: functional
[9] = system: Escherichia coli; assay: Antibacterial activity against Escherichia coli ATCC 25922 after 24 hrs by broth dilution technique; type: functional; conditions: ATCC 25922, 24 h; how it was run: as §1
[10] = system: Bacillus subtilis; assay: Antibacterial activity against Bacillus subtilis ATCC 6633 after 18 to 24 hrs; type: functional
[11] = system: Pseudomonas aeruginosa; assay: Antibacterial activity against Pseudomonas aeruginosa ATCC 27853 at 100 ug/ml after 24 hrs by disc-diffusion method; type: functional; conditions: ATCC 27853, 24 h, read-out: IZ
[12] = system: Pseudomonas aeruginosa; assay: Antibacterial activity against Pseudomonas aeruginosa ATCC 27853 after 18 to 24 hrs; type: functional
[13] = system: Staphylococcus aureus; assay: Antibacterial activity against Staphylococcus aureus ATCC 25923 at 200 ug/ml after 24 hrs by disc-diffusion method; type: functional; conditions: ATCC 25923, 24 h, read-out: IZ
[14] = system: Staphylococcus aureus; assay: Antibacterial activity against Staphylococcus aureus ATCC 25923 at 100 ug/ml after 24 hrs by disc-diffusion method; type: functional; conditions: ATCC 25923, 24 h, read-out: IZ
[15] = system: Escherichia coli; assay: Antibacterial activity against Escherichia coli ATCC 25922 at 200 ug/ml after 24 hrs by disc-diffusion method; type: functional; conditions: ATCC 25922, 24 h, read-out: IZ
[16] = system: Candida albicans; assay: Antifungal activity against Candida albicans at 200 ug/ml after 48 hrs by agar diffusion method; type: functional; conditions: read-out: IZ
How it was run: (§2)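 Agar well diffusion on Sabouraud agar (peptone 1 g, D-glucose 4 g, agar 2 g per 100 ml water, pH 5.7). Plates were lawned with a saline suspension of spores, excess was decanted, and plates were dried 1 h at 37 °C. Compounds in DMSO went into punched wells, and inhibition zones were measured against controls, with voriconazole as standard.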

[17] = system: Candida albicans; assay: Antifungal activity against Candida albicans at 100 ug/ml after 48 hrs by agar diffusion method; type: functional; conditions: read-out: IZ; how it was run: as §2
[18] = system: Aspergillus niger; assay: Antifungal activity against Aspergillus niger after 48 hrs; type: functional
[19] = system: Candida albicans; assay: Antifungal activity against Candida albicans after 48 hrs; type: functional
[20] = system: Aspergillus niger; assay: Antifungal activity against Aspergillus niger at 200 ug/ml after 48 hrs by agar diffusion method; type: functional; conditions: read-out: IZ; how it was run: as §2
[21] = system: Aspergillus niger; assay: Antifungal activity against Aspergillus niger at 100 ug/ml after 3 to 4 days by agar diffusion method; conditions: read-out: IZ
[22] = system: Escherichia coli; assay: Antibacterial activity against Escherichia coli ATCC 25922 at 100 ug/ml after 24 hrs by disc-diffusion method; type: functional; conditions: ATCC 25922, 24 h, read-out: IZ

`O=C(O)c1cn(C2CC2)c2cc(N3CCNCC3)c(F)cc2c1=O` [CIPROFLOXACIN] showed a zone of inhibition at 100 µg/mL [1] of 21 mm, an MIC [2] of 6 mg/L (≈ 18.1 µM) and an MIC [3] of 6 mg/L (≈ 18.1 µM). For the same compound, the MBC [4] was 12.5 mg/L (≈ 37.7 µM), the MIC [5] was 6 mg/L (≈ 18.1 µM) and the zone of inhibition at 200 µg/mL [6] was 22 mm. For the same compound, the zone of inhibition at 200 µg/mL [7] was 33 mm, the MBC [8] was 12.5 mg/L (≈ 37.7 µM) and the MIC [9] was 6 mg/L (≈ 18.1 µM). For the same compound, the MBC [10] was 12.5 mg/L (≈ 37.7 µM), the zone of inhibition at 100 µg/mL [11] was 32 mm and the MBC [12] was 12.5 mg/L (≈ 37.7 µM). The zone of inhibition at 200 µg/mL [13] was 24 mm, the zone of inhibition at 100 µg/mL [14] was 23 mm and the zone of inhibition at 200 µg/mL [15] was 27 mm.
Work on `C[C@@H](c1ncncc1F)[C@](O)(Cn1cncn1)c1ccc(F)cc1F` [VORICONAZOLE] yielded a zone of inhibition at 200 µg/mL [16] of 26 mm, a zone of inhibition at 100 µg/mL [17] of 24 mm and an MFC [18] of 12.5 mg/L (≈ 35.8 µM). The MIC [18] was 6 mg/L (≈ 17.2 µM), the MFC [19] was 12.5 mg/L (≈ 35.8 µM) and the MIC [19] was 6 mg/L (≈ 17.2 µM). The zone of inhibition at 200 µg/mL [20] was 30 mm and the zone of inhibition at 100 µg/mL [21] was 28 mm.
`COc1cc(/C=C/C(=O)c2ccc(O)cc2)ccc1OCc1nnc(-c2ccc(Cl)cc2)o1` gave a zone of inhibition at 100 µg/mL [1] of 11 mm, a zone of inhibition at 100 µg/mL [22] of 16 mm and a zone of inhibition at 200 µg/mL [16] of 17 mm. It also gave an MIC [2] of 25 mg/L (≈ 54 µM), an MIC [3] of 12.5 mg/L (≈ 27 µM) and an MBC [4] of 50 mg/L (≈ 108 µM). The zone of inhibition at 100 µg/mL [17] was 14 mm, the MIC [5] was 25 mg/L (≈ 54 µM) and the zone of inhibition at 200 µg/mL [6] was 13 mm. It also gave a zone of inhibition at 200 µg/mL [7] of 23 mm, an MFC [19] of 25 mg/L (≈ 54 µM) and an MIC [19] of 12.5 mg/L (≈ 27 µM). For the same compound, the MBC [8] was 100 mg/L (≈ 216 µM), the zone of inhibition at 200 µg/mL [20] was 21 mm and the MIC [9] was 25 mg/L (≈ 54 µM). It also gave an MBC [10] of 25 mg/L (≈ 54 µM), a zone of inhibition at 100 µg/mL [11] of 22 mm and a zone of inhibition at 100 µg/mL [21] of 18 mm. The MBC [12] was 100 mg/L (≈ 216 µM), the zone of inhibition at 200 µg/mL [13] was 15 mm and the zone of inhibition at 100 µg/mL [14] was 13 mm. For the same compound, the zone of inhibition at 200 µg/mL [15] was 18 mm.
`COc1ccc(C(=O)/C=C/c2ccc(OCc3nnc(-c4ccc(Cl)cc4)o3)c(OC)c2)cc1` was tested, and the zone of inhibition at 100 µg/mL [1] was 12 mm, the zone of inhibition at 100 µg/mL [22] was 17 mm and the zone of inhibition at 200 µg/mL [16] was 17 mm. The MIC [2] was 12.5 mg/L (≈ 26.2 µM), the MIC [3] was 12.5 mg/L (≈ 26.2 µM) and the MBC [4] was 100 mg/L (≈ 210 µM). The zone of inhibition at 100 µg/mL [17] was 16 mm, the MFC [18] was 50 mg/L (≈ 105 µM) and the MIC [18] was 12.5 mg/L (≈ 26.2 µM). It also gave an MIC [5] of 12.5 mg/L (≈ 26.2 µM), a zone of inhibition at 200 µg/mL [6] of 13 mm and a zone of inhibition at 200 µg/mL [7] of 24 mm. It also gave an MBC [8] of 50 mg/L (≈ 105 µM), a zone of inhibition at 200 µg/mL [20] of 21 mm and an MIC [9] of 12.5 mg/L (≈ 26.2 µM). The MBC [10] was 50 mg/L (≈ 105 µM), the zone of inhibition at 100 µg/mL [11] was 22 mm and the zone of inhibition at 100 µg/mL [21] was 19 mm. The MBC [12] was 100 mg/L (≈ 210 µM), the zone of inhibition at 200 µg/mL [13] was 15 mm and the zone of inhibition at 100 µg/mL [14] was 14 mm. It also gave a zone of inhibition at 200 µg/mL [15] of 19 mm.
`COc1cc(/C=C/C(=O)c2ccc(O)cc2)ccc1OCc1nnc(-c2ccc(C)cc2)o1` showed a zone of inhibition at 100 µg/mL [1] of 12 mm, a zone of inhibition at 100 µg/mL [22] of 19 mm and a zone of inhibition at 200 µg/mL [16] of 17 mm. The MIC [2] was 25 mg/L (≈ 56.5 µM), the MIC [3] was 12.5 mg/L (≈ 28.3 µM) and the MBC [4] was 25 mg/L (≈ 56.5 µM). The zone of inhibition at 100 µg/mL [17] was 15 mm, the MIC [5] was 25 mg/L (≈ 56.5 µM) and the zone of inhibition at 200 µg/mL [6] was 14 mm. It also gave a zone of inhibition at 200 µg/mL [7] of 25 mm, an MFC [19] of 100 mg/L (≈ 226 µM) and an MIC [19] of 25 mg/L (≈ 56.5 µM). It also gave an MBC [8] of 50 mg/L (≈ 113 µM), a zone of inhibition at 200 µg/mL [20] of 23 mm and an MIC [9] of 12.5 mg/L (≈ 28.3 µM). It also gave an MBC [10] of 25 mg/L (≈ 56.5 µM), a zone of inhibition at 100 µg/mL [11] of 23 mm and a zone of inhibition at 100 µg/mL [21] of 20 mm. The MBC [12] was 100 mg/L (≈ 226 µM), the zone of inhibition at 200 µg/mL [13] was 17 mm and the zone of inhibition at 100 µg/mL [14] was 15 mm. For the same compound, the zone of inhibition at 200 µg/mL [15] was 20 mm.
In the case of `COc1cc(/C=C/C(=O)c2ccc(O)cc2)ccc1OCc1nnc(-c2ccc([N+](=O)[O-])cc2)o1`, the zone of inhibition at 100 µg/mL [1] is reported as 10 mm, the zone of inhibition at 100 µg/mL [22] is reported as 15 mm and the zone of inhibition at 200 µg/mL [16] is reported as 15 mm. The MIC [2] was 25 mg/L (≈ 52.8 µM), the MIC [3] was 12.5 mg/L (≈ 26.4 µM) and the MBC [4] was 100 mg/L (≈ 211 µM). It also gave a zone of inhibition at 100 µg/mL [17] of 13 mm, an MFC [18] of 100 mg/L (≈ 211 µM) and an MIC [18] of 25 mg/L (≈ 52.8 µM). It also gave an MIC [5] of 12.5 mg/L (≈ 26.4 µM), a zone of inhibition at 200 µg/mL [6] of 11 mm and a zone of inhibition at 200 µg/mL [7] of 23 mm. The MBC [8] was 50 mg/L (≈ 106 µM), the zone of inhibition at 200 µg/mL [20] was 19 mm and the MIC [9] was 50 mg/L (≈ 106 µM). It also gave an MBC [10] of 50 mg/L (≈ 106 µM), a zone of inhibition at 100 µg/mL [11] of 21 mm and a zone of inhibition at 100 µg/mL [21] of 17 mm. The MBC [12] was 100 mg/L (≈ 211 µM), the zone of inhibition at 200 µg/mL [13] was 13 mm and the zone of inhibition at 100 µg/mL [14] was 12 mm. For the same compound, the zone of inhibition at 200 µg/mL [15] was 17 mm.
